Screening results as filed in PubChem.
CHT block: inhibits the human high affinity choline transporter. Q9GZV3. CHT-expressing cells, membrane potential dye, choline response; hits give low values. B-score at 10 µM. 310,000 compounds, 0.86% hits. AID 488975;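 active means B-score over 3 SD under the library average, and starting fluorescence ratio not unusually high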;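 further: choline stimulus applied at its EC90 after an EC20 pre-addition; B-score computed on integrated fluorescence ratio after choline addition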
IMP-1 inhibitor: blocks Pseudomonas aeruginosa IMP-1 metallo-beta-lactamase; purified IMP-1, nitrocefin hydrolysis, epi-absorbance fluorescence; inhibition, % at 5.6 µM; 290,000 compounds, 0.45% hits; AID 1556;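 active means inhibition above the mean plus 3 SD of all compounds in the same screening run, cut at about 4.5% in these data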;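 further: 0% = IMP-1 with DMSO and 100% = DMSO wells lacking enzyme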
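System: purified recombinant IMP-1 beta-lactamase. Medium: Zinc- and detergent-supplemented HEPES buffer, pH 7.1. Compound: one 5.6 µM dose […]. Schedule: 15 min preincubation plus 25 min reaction at 25 °C. Technique: Epi-absorbance fluorescence, 480 nm excitation, 530 nm emission.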
CHT PAM: allosteric activators of human choline transporter CHT. CHT-expressing cells, membrane potential dye, choline EC20; hits give high values; LV-AA mutant CHT in HEK293 cells. 310,000 compounds, 0.49% hits. Q9GZV3. B-score at 10 µM;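 active means initial fluorescence not abnormally high and integrated response B-score, plate-corrected, over 3 SD above library mean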
TMEM16A inh: mouse TMEM16A channel inhibition, primary screen; Q8BHY3; HEK293 TMEM16A/YFP iodide influx fluorescence, ionomycin; normalized B-score (activity score, 25-100; higher = stronger inhibition) at 10 µM; 310,000 compounds, 1.2% hits; AID 588511;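 active means ratio plate-corrected score three or more library SD toward inhibition, starting fluorescence score within five deviations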;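 further: score derived from kinetic fluorescence span divided by baseline fluorescence per well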
TMEM16A act: activates or potentiates the mouse TMEM16A chloride channel | HEK293 TMEM16A/YFP-H148Q/I152L, iodide quench fluorescence; hits give low values | 340,000 compounds, 0.3% hits | AID 623877 | B-score at 10 µM;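 active means fluorescence-ratio B-score plate-corrected deviation score at least 3 library SD below zero, with starting fluorescence score within 5 deviations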;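 further: channel opened by trigger with iodide after compound preincubation; score built on the fluorescence ratio of max minus min over baseline; more negative score means more quench and so TMEM16A activation or potentiation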
VIM-2 inhibitor: inhibitors of Pseudomonas aeruginosa VIM-2 metallo-beta-lactamase. inhibition, % at 5.6 µM. purified VIM-2, nitrocefin hydrolysis, epi-absorbance fluorescence. AID 1527. 290,000 compounds, 0.89% hits;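 active means inhibition above the mean of all tested compounds plus 3 SD, cutoff set per screening run, cut at about 7.5% in these data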;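 further: red hydrolysis product quenches plate fluorescence so inhibitors raise well fluorescence; 0% = enzyme with DMSO and 100% = DMSO without enzyme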
CHT block conf: human CHT inhibition, confirmatory screen; 2,400 compounds, 70% hits; shares compounds with CHT block; CHT-expressing cells, choline membrane potential dye; LV-to-AA substituted CHT, HEK293 cells; CHT activity remaining % of control (hits give low values), % at 10 µM;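 active means choline transporter activity left, mean of duplicates at 10 µM, below buffer-only control mean minus 3 SD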;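 further: depolarization triggered by choline at its EC90 following an EC20 pre-addition; 0% = hemicholinium-3 full block and 100% = buffer-only control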
HEK293 MPD ctr: counter-screen for CHT inhibitors: effect in parental HEK293 cells | membrane potential dye, choline response; active = decrease or increase beyond buffer ±3SD | 2,400 compounds, 4% hits | AID 493222 | shares compounds with CHT block | membrane potential ratio readout (active if shifted either direction beyond buffer ±3SD; no single direction) at 10 µM;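 further: parental cells lack the transporter so any hit is non-specific; ratio is peak minus trough fluorescence over baseline after EC90 choline challenge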
The depositor's hits bear a star; i = inactive; nt = no result given. In the library only some 3.4% were active in any assay of this set; here they are far more common.

SMILES | CHT block | IMP-1 inhibitor | CHT PAM | TMEM16A inh | TMEM16A act | VIM-2 inhibitor | CHT block conf | HEK293 MPD ctr
O=C1C(=O)N(CCc2c[nH]c3ccccc23)C(c2cccnc2)/C1=C(/O)c1ccccc1 (configuration not stated) | -6.3* | -2 | i | i | nt | 4 | i | i
Cc1ccc(-c2nnc(N3CCN(C(=O)Cn4c(=O)n(C)c5ccccc54)CC3)c3ccccc23)cc1 | i | 0 | i | i | i | -2 | nt | nt
c1ccc(C[C@H]2CN=C(Nc3ccccc3)N2CCC2CCCC2)cc1 | -6.8* | nt | i | i | i | nt | 56%* | i
Cc1ccccc1OCc1n[nH]c(=S)n1-c1cccc(Cl)c1 | i | -3 | i | i | i | -6 | nt | nt
COc1cccc(C(C#N)NCCCNC(C#N)c2cccc(OC)c2OC)c1OC (configuration not stated) | nt | nt | nt | nt | i | nt | nt | nt
C[C@@H](C(=O)N1CCN(c2ccccc2)CC1)N1C(=O)C2CC=CCC2C1=O (some centres not stated) | nt | nt | nt | nt | i | nt | nt | nt
Cc1noc(/C=C/c2cccs2)c1S(=O)(=O)N1CCC(C(=O)NCCCN2CCC(C)CC2)CC1 | -5.1* | -1 | i | i | i | -1 | i | i
Cc1cccn2c(=O)c3cc(C(=O)N4CCN(Cc5ccccc5)CC4)sc3nc12 | nt | nt | nt | nt | i | nt | nt | nt
Cc1cccc(C(=O)NC(=S)NNC(=O)Cc2ccccc2)c1 | -6.7* | -3 | i | i | i | -6 | 52%* | i
C=CCc1cccc2cc(C(=O)Nc3ccc(F)cc3)c(=O)oc12 | i | -4 | i | i | i | 0 | nt | nt
CC(=O)NC(c1ccc(C(C)C)cc1)c1c(O)ccc2ccccc12 (configuration not stated) | i | nt | i | i | i | nt | nt | nt
Cn1c(=O)[nH]c(=O)c2c1nc(N1CCCCC1)n2CCCSc1nnnn1-c1ccccc1 | i | -5 | i | i | i | -1 | nt | nt
O=C1NC(c2ccccc2)=C(c2ccc3ccccc3n2)C(c2ccncc2)N1 (configuration not stated) | -6.3* | -2 | i | i | i | 3 | 47%* | i
CC(=O)c1ccc(OCCCC(=O)N2CCN(S(=O)(=O)c3cc(C)ccc3C)CC2)cc1 | i | nt | i | i | i | nt | nt | nt
CC1CCN(CCNC(=O)C2CCCN(S(=O)(=O)c3cccc4nsnc34)C2)CC1 (configuration not stated) | -8.1* | -1 | i | i | i | -1 | 18%* | i
O=C1NC(=O)/C(=C\c2ccc(Br)o2)S1 | -5.7* | -3 | i | i | i | -3 | i | i
O=C1CSc2ccc(S(=O)(=O)CCC(=O)NC3CCCCC3)cc2N1 | i | -1 | i | i | i | -1 | nt | nt
Cc1ccccc1N=C1Nc2ccccc2N[C@]12C[C@H]1CCC(=O)N3CC[C@@H](C2)[C@@H]13 | nt | nt | nt | nt | i | nt | nt | nt
CCOC(=O)c1[nH]c(C=O)c(C(=O)OCC)c1C | -5.2* | -2 | i | i | i | -3 | 69%* | i
CCOC(=O)c1ccc(NC(=S)N2CCSC2c2ccc(OC)cc2)cc1 (configuration not stated) | i | -4 | i | i | i | -1 | nt | nt
CSc1ccc(-c2nc(CSCC(=O)NC3CC3)c(C)o2)cc1 | i | 0 | i | i | i | 1 | nt | nt
